ChEMBL document CHEMBL4364253, “Application of Dually Activated Michael Acceptor to the Rational Design of Reversible Covalent Inhibitor for Enterovirus 71 3C Protease” (J Med Chem, 2019)
Active and inactive are the calls of the source.

Tests used:
[1] = system: Enterovirus A71; experiment: Antiviral activity against pseudotyped Enterovirus A71 infected in human muscular rhabdomyosarcoma cells treated prior to viral infection and measured after 24 hrs by luminescence method; format: functional, organism-based; details: Enterovirus A
[2] = Reversible inhibition of Enterovirus 71 3C protease assessed as overall inhibition constant using NMA-IEALFQGPPK(DNP)FR as substrate pre-incubated for 30 mins followed by substrate addition and measured over 30 mins by fluorescence method; set-up: species or system Enterovirus A71
[3] = system: RD; experiment: Cytotoxicity against human RD cells at 100 uM after 24 hrs by WST-1 assay relative to control; format: cell-based
[4] = biological target: Chymotrypsinogen A (Bos taurus) (UniProt P00766); experiment: Inhibition of bovine pancreas alpha-chymotrypsin at 50 uM after 30 mins using N-Succinyl-L-phenylalanine- p-nitroanilide measured for 30 mins
[5] = biological target: T1, Cathepsin K (Homo sapiens) (UniProt P43235); experiment: Inhibition of human Cathepsin K at 50 uM using Ac-LR-AFC as substrate preincubated for 10 to 15 mins followed by substrate addition and measured for 30 to 60 mins by fluorescence method relative to control
T1 sequence (whole entry): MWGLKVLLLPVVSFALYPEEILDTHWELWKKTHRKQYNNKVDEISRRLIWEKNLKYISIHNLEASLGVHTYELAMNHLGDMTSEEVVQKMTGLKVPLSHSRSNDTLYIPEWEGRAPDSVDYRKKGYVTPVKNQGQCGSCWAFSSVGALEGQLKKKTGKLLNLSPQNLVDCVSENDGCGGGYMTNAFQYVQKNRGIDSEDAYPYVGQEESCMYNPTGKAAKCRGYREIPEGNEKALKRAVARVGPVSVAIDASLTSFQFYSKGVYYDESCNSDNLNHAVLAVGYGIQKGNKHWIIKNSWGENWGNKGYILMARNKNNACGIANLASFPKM

[6] = biological target: T2, Calpain-1 catalytic subunit (Homo sapiens) (UniProt P07384); experiment: Inhibition of human Calpain1 at 50 uM using Ac-LLY-AFC as substrate preincubated for 5 mins followed by substrate addition and measured after 10 mins by fluorescence method relative to control
T2 sequence (whole entry): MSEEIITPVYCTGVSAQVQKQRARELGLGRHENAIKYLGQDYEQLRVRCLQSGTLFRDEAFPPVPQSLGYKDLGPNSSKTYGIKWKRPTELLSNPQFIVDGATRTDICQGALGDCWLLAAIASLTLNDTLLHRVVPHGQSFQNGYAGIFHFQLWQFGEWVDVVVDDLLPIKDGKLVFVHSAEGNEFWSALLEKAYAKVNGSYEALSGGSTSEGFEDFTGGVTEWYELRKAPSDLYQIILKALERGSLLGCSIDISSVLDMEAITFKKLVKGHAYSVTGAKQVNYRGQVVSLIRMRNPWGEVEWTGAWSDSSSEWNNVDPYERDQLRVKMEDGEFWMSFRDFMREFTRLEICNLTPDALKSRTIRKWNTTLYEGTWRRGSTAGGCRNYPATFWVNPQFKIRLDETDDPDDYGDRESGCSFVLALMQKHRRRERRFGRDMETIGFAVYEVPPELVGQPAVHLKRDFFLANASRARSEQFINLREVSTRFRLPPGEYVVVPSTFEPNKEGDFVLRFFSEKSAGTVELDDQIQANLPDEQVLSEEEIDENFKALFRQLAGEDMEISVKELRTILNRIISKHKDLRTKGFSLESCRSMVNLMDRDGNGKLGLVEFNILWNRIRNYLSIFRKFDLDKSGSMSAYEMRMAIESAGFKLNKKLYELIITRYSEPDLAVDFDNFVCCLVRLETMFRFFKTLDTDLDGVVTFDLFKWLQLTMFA

[7] = system: Enterovirus A71; experiment: Binding affinity to Enterovirus 71 3C protease assessed as enzyme-compound covalent adduct formation via Cys147 residue by measuring ratio of peak intensity of covalently modified to unmodified protein at 10 equivalent after 30 mins by HPLC-ESI/MS analysis
Method in brief: (§1)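 Recombinant EV71 3C protease (40 µM) incubated with inhibitor at 30 °C in 50 mM Tris, 150 mM NaCl, 1 mM EDTA-2Na, pH 7.0. Free inhibitor and salts removed by three ultrafiltration washes with water (10 kDa cutoff). Analysis by HPLC-ESI-Orbitrap MS with 0.1% formic acid water/acetonitrile mobile phases. Spectra deconvoluted; modification given as adduct-to-unmodified protein peak intensity ratio (I_add/I_pro).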

[8] = system: Enterovirus A71; experiment: Irreversible covalent inhibition of Enterovirus 71 3C protease up to 80 uM using NMA-IEALFQGPPK(DNP)FR as substrate by fluorescence method; details: TDE = time-dependent effect
[9] = system: Enterovirus A71; experiment: Irreversible covalent inhibition of Enterovirus 71 3C protease assessed as Kinact/Ki ratio using NMA-IEALFQGPPK(DNP)FR as substrate and measured for 1 to 1.5 hrs by fluorescence method
[10] = system: Enterovirus A71; experiment: Reversible inhibition of Enterovirus 71 3C protease assessed as recovery of enzyme activity at 10 to 20 equivalent using peptide substrate pre-incubated for 1 hr followed by dilution prior to substrate addition using ultra-filtered sample relative to control
[11] = system: Enterovirus A71; experiment: Irreversible covalent inhibition of Enterovirus 71 3C protease assessed as steady-state velocity approaching zero up to 64 uM using NMA-IEALFQGPPK(DNP)FR as substrate by fluorescence method
[12] = system: Enterovirus A71; experiment: Binding affinity to Enterovirus 71 3C protease assessed as enzyme-compound covalent adduct formation via Cys147 residue by measuring ratio of peak intensity of covalently modified to unmodified protein at 10 to 20 equivalent after 1 hr by HPLC-ESI/MS analysis; method in brief: as §1
[13] = system: Enterovirus A71; experiment: Reversible inhibition of Enterovirus 71 3C protease assessed as recovery of enzyme activity at 10 to 20 equivalent using peptide substrate pre-incubated for 1 hr followed by dialysis and subsequent substrate addition measured up to 72 hrs relative to control; set-up: scale not given: the % may be the effect or the level left

SMILES	EC50 [1] [nM]	Ki [2] [nM]	Activity [3] [%]	further results
CCOC(=O)/C(C#N)=C/[C@H](C[C@@H]1CCCNC1=O)NC(=O)[C@H](Cc1ccc(F)cc1)NC(=O)c1cc(C)on1	72	13.1		
CC(C#N)=C[C@H](C[C@@H]1CCCNC1=O)NC(=O)[C@H](Cc1ccc(F)cc1)NC(=O)c1cc(C)on1	> 100000			
Cc1cc(C(=O)N[C@@H](Cc2ccc(F)cc2)C(=O)N[C@H](CC(C#N)c2ccccn2)C[C@@H]2CCCNC2=O)no1 (mixture of isomers)	> 100000		50	
COC(=O)C(Cl)=C[C@H](C[C@@H]1CCCNC1=O)NC(=O)[C@H](Cc1ccc(F)cc1)NC(=O)c1cc(C)on1	670	152	100	inhibition [4]: inactive; inhibition [5]: < 50%; inhibition [6]: < 50%
Cc1cc(C(=O)N[C@@H](Cc2ccc(F)cc2)C(=O)N[C@H](C=C(Cl)C#N)C[C@@H]2CCCNC2=O)no1	> 100000		100	
COC(=O)/C=C/[C@H](C[C@@H]1CCCNC1=O)NC(=O)[C@H](Cc1ccc(F)cc1)NC(=O)c1cc(C)on1	18300			inhibition [4]: inactive; Ratio [7]: > 100; inhibition [8]: Tde; Ratio [9]: 34 M⁻¹ s⁻¹; Activity [10]: inactive; inhibition [5]: < 50%; inhibition [6]: < 50%; inhibition [11]: Active
CCCOC(=O)/C(C#N)=C/[C@H](C[C@@H]1CCCNC1=O)NC(=O)[C@H](Cc1ccc(F)cc1)NC(=O)c1cc(C)on1	77	10.3		
CNC(=O)/C(C#N)=C/[C@H](C[C@@H]1CCCNC1=O)NC(=O)[C@H](Cc1ccc(F)cc1)NC(=O)c1cc(C)on1	400	304		inhibition [4]: inactive; Ratio [12]: 0.1; Activity [10]: Active; Activity [13]: 50%; inhibition [5]: < 50%; inhibition [6]: < 50%
COC(=O)C(C#N)C[C@H](C[C@@H]1CCCNC1=O)NC(=O)[C@H](Cc1ccc(F)cc1)NC(=O)c1cc(C)on1 (mixture of isomers)	> 100000			
Cc1cc(C(=O)N[C@@H](Cc2ccc(F)cc2)C(=O)N[C@H](/C=C(\C#N)c2ccccc2)C[C@@H]2CCCNC2=O)no1	> 100000			
Cc1cc(C(=O)N[C@@H](Cc2ccc(F)cc2)C(=O)N[C@H](C=C(Br)C#N)C[C@@H]2CCCNC2=O)no1	> 100000		100	
Cc1cc(C(=O)N[C@@H](Cc2ccc(F)cc2)C(=O)N[C@@H](C[C@@H]2CCCNC2=O)C(O)C#N)no1 (some centres not stated)				inhibition [5]: Active; inhibition [6]: Active
Cc1cc(C(=O)N[C@@H](Cc2ccc(F)cc2)C(=O)N[C@H](/C=C(\C#N)C(=O)OC(C)C)C[C@@H]2CCCNC2=O)no1	58	16.1		
CNC(=O)/C=C/[C@H](C[C@@H]1CCCNC1=O)NC(=O)[C@H](Cc1ccc(F)cc1)NC(=O)c1cc(C)on1	21000			Ratio [7]: > 100; inhibition [8]: Tde; Ratio [9]: 46 M⁻¹ s⁻¹; inhibition [11]: Active
CCCNC(=O)/C(C#N)=C/[C@H](C[C@@H]1CCCNC1=O)NC(=O)[C@H](Cc1ccc(F)cc1)NC(=O)c1cc(C)on1	990	752		
Cc1cc(C(=O)N[C@@H](Cc2ccc(F)cc2)C(=O)N[C@H](/C=C(\C#N)c2ccccn2)C[C@@H]2CCCNC2=O)no1	460	119	100	inhibition [4]: inactive; inhibition [5]: 65%; inhibition [6]: < 50%
CCCN(C(=O)OC(C)(C)C)C(=O)/C(C#N)=C/[C@H](C[C@@H]1CCCNC1=O)NC(=O)[C@H](Cc1ccc(F)cc1)NC(=O)c1cc(C)on1	89	18		
COC(=O)C(Br)=C[C@H](C[C@@H]1CCCNC1=O)NC(=O)[C@H](Cc1ccc(F)cc1)NC(=O)c1cc(C)on1	290	115	100	
Cc1cc(C(=O)N[C@@H](Cc2ccc(F)cc2)C(=O)N[C@H](/C=C(/C#N)c2ccccn2)C[C@@H]2CCCNC2=O)no1	2700	693	90	
CCOC(=O)C(Br)=C[C@H](C[C@@H]1CCCNC1=O)NC(=O)[C@H](Cc1ccc(F)cc1)NC(=O)c1cc(C)on1	350	117	100	
CCOC(=O)/C=C/[C@H](C[C@@H]1CCCNC1=O)NC(=O)[C@H](Cc1ccc(F)cc1)NC(=O)c1cc(C)on1	17000			inhibition [8]: Tde; Ratio [9]: 72 M⁻¹ s⁻¹; inhibition [11]: Active
Cc1cc(C(=O)N[C@@H](Cc2ccc(F)cc2)C(=O)N[C@H](/C=C(/C#N)c2ccsc2)C[C@@H]2CCCNC2=O)no1	19500			
CCOC(=O)C(Cl)=C[C@H](C[C@@H]1CCCNC1=O)NC(=O)[C@H](Cc1ccc(F)cc1)NC(=O)c1cc(C)on1	380	164	100	
Cc1cc(C(=O)N[C@@H](Cc2ccc(F)cc2)C(=O)N[C@H](/C=C(\C#N)c2ccsc2)C[C@@H]2CCCNC2=O)no1	3100	516		inhibition [4]: inactive; inhibition [5]: < 50%; inhibition [6]: < 50%
CCNC(=O)/C(C#N)=C/[C@H](C[C@@H]1CCCNC1=O)NC(=O)[C@H](Cc1ccc(F)cc1)NC(=O)c1cc(C)on1	510	332		
Cc1cc(C(=O)N[C@@H](Cc2ccc(F)cc2)C(=O)N[C@H](C=O)C[C@@H]2CCCNC2=O)no1				inhibition [5]: Active; inhibition [6]: < 50%
Cc1cc(C(=O)N[C@@H](Cc2ccc(F)cc2)C(=O)N[C@H](/C=C(\C#N)c2ccc3ccccc3c2)C[C@@H]2CCCNC2=O)no1	13000			
